Values joined by “and” are separate entries in the source; they are usually repeats but may differ in a detail not shown here. Equal values may be shown once. Read-outs that look alike come from different tables or passages of the source.
Columns and labels:
rat platelets (PRP) [1] = assay: Ex vivo determination of SIPA inhibition after oral dosing; assay type: in vivo; settings: rats, 5, 10 and 25 mg·kg^−1 p.o., 1 hr
Summary of the method: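 Male SD rats (280–320 g) were gavaged with test compound in 5% DMSO/10% Tween 80 in water at 5 ml·kg−1. After 1 hr, aortic blood was drawn under urethane (1.25 g·kg−1 i.p.) into 3.8% citrate (1:9), and PRP was prepared. PRP was sheared at 10,800 s−1 in a cone‑plate viscometer, fixed with glutaraldehyde, and aggregation was scored by microscopic single‑cell count. n = 6 rats per group.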

human purified vWF = assay: Platelet adhesion to vWF-coated flow chamber under high shear stress; assay type: cell-based; settings: flow chamber coated with 50 μg·ml^−1 vWF
vWF–GP Ib interaction = vWF–GP Ib interaction (Homo sapiens, UniProt P04275); assay: vWF binding to platelets under high shear stress; assay type: cell-based
Chain of vWF–GP Ib interaction (P04275 764-2813 limits assumed): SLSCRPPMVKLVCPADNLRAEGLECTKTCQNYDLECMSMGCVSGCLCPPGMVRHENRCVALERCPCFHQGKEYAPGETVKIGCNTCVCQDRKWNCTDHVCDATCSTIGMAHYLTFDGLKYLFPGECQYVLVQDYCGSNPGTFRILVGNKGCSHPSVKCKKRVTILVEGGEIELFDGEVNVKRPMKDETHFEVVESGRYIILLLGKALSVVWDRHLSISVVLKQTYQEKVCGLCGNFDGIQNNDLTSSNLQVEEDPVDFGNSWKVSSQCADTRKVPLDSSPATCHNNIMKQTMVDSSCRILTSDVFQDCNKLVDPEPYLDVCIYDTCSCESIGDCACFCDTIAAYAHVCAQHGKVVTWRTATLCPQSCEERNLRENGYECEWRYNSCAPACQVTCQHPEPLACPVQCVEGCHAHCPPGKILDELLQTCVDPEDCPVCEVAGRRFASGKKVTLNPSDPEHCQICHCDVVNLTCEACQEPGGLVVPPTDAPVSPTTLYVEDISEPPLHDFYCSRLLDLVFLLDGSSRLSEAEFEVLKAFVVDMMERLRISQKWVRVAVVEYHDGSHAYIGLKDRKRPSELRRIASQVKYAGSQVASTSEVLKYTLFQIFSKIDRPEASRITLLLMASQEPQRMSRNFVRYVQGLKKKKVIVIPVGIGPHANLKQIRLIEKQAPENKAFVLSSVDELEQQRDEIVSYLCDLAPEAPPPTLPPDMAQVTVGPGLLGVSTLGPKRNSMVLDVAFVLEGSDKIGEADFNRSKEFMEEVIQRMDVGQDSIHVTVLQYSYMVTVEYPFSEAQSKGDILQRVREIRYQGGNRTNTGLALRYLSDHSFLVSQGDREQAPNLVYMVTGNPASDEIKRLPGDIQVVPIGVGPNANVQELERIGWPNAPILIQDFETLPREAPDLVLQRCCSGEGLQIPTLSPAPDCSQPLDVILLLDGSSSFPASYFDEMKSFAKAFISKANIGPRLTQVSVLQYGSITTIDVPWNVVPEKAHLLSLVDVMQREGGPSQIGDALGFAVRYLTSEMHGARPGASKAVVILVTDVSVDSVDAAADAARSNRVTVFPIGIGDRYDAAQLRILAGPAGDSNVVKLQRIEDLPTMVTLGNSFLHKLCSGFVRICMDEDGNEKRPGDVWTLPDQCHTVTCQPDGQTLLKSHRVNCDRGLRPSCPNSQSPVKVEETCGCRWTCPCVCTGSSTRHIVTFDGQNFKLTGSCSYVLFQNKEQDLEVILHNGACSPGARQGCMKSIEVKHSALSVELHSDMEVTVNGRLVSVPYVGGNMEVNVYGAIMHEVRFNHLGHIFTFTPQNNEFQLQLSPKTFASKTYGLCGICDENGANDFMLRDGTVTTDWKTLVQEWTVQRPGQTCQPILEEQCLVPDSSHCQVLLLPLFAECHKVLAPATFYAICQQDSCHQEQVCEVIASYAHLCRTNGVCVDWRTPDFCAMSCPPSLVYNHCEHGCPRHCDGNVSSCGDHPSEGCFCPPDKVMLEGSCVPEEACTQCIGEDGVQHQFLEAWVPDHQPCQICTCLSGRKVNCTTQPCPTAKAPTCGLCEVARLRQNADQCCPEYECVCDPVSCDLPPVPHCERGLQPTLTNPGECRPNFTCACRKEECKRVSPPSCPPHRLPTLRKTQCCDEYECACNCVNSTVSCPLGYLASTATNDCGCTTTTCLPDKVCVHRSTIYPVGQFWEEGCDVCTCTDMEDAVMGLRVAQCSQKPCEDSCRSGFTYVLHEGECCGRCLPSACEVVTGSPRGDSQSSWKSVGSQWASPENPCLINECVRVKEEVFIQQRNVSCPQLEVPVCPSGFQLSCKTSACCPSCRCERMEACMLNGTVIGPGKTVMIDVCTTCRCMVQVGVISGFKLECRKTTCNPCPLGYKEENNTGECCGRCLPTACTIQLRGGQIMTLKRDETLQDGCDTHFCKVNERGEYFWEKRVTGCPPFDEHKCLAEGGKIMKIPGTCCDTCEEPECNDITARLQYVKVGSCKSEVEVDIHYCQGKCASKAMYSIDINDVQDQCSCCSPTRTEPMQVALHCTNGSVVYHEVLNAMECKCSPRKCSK
Summary of the method: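 Platelets were treated with test compound, exposed to shear stress, and diluted in Tyrode's buffer. They were stained with anti‑vWF‑FITC and anti‑CD42b‑PE for 20 min in the dark, and 10,000 events were analysed by flow cytometry. For GP IIb/IIIa blockade, platelets were preincubated with 2 mM Arg‑Gly‑Asp. Values are expressed relative to vehicle and normalised to unsheared samples, n = 5.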

washed platelets [2] = assay: P-selectin expression under high shear stress; assay type: cell-based, human
Summary of the method: (§1)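 Human washed platelets (acid–citrate–dextrose with 1 μM PGE1, washed in Tyrode's pH 7.4, 3 × 10^8/ml, 2 mM CaCl2) were incubated with a range of test compound concentrations, then sheared at 10,800 s−1 for 10 min in a cone-plate viscometer. Cells were labelled with anti-CD42b-PE plus anti-CD62P-FITC, PAC-1-FITC or Alexa Fluor 488-fibrinogen for 20 min in the dark and read by flow cytometry (10,000 events). Values are relative to vehicle and normalised to unsheared samples, mean ± SEM. n = 6 for P-selectin and PAC-1, n = 5 for fibrinogen.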

rat platelets (PRP) [3] = assay: SIPA in rat PRP in vitro; assay type: cell-based; settings: n = 8
SD rats = assay: Transection tail bleeding time; assay type: in vivo, rat
Summary of the method: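 Male SD rats were dosed orally with test compound, either once or twice daily for 2 weeks; clopidogrel 8 mg·kg−1 was given on the same regimens. One hour after dosing, under urethane (1.25 g·kg−1 i.p.), tails were transected 3 mm from the tip and blotted every 30 s until bleeding stopped, with a 30 min cut‑off. n = 6 (single) or 5 (multiple) per group.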

[4] = test system: carotid artery thrombosis in SD rats; assay: FeCl3-induced arterial thrombosis model; assay type: in vivo, rat
human platelets (PRP) [5] = assay: Agonist-induced platelet aggregation in human PRP; assay type: cell-based; settings: for IC50: Homo sapiens, Platelet
Summary of the method: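 Human blood was anticoagulated with 3.2% citrate (1:9) and spun at 150 g for 15 min to give PRP, adjusted to 3 × 10^8 platelets/ml with PPP. PRP was incubated with test compound for 30 min at 37°C, then stimulated for 6 min with thrombin (0.6–0.8 U·ml−1), collagen (2–4 μg·ml−1), ADP (5–10 μM) or ristocetin (1.0–1.25 mg·ml−1). Aggregation was read by light transmission, with PPP as 100%.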

[6] = test system: platelets in human whole blood; assay: Thrombus formation under flow conditions, collagen-coated flow chamber; assay type: cell-based; settings: shear rate 1,500 s^−1, concentration-dependent, n = 5
Summary of the method: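 Flow chambers were coated with 100 μg·ml−1 equine type I collagen for 60 min at room temperature, washed with PBS and blocked with 1% BSA for 60 min. Whole blood loaded with 5 μM calcein‑green AM was incubated with test compound for 30 min. It was perfused at 1,500 s−1 for 5 min, imaged by confocal microscopy, and reported as % coverage area, n = 5.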

[7] = Ex vivo prothrombin time and activated partial thromboplastin time; settings: rats, therapeutic dose range p.o., 1 hr
platelets [8] = assay: Platelet cytotoxicity, LDH leakage; assay type: cell-based, human; settings: concentrations up to 1,000 μM
Summary of the method: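 Platelets were incubated with test compound and centrifuged. Supernatant was added to Tris‑EDTA NADH buffer (56 mM Tris, 5.6 mM EDTA, 0.17 mM β‑NADH, pH 7.4) and preincubated for 10 min at 37°C, then 14‑mM pyruvate solution was added. LDH was read as the fall in A339, expressed as % of total activity in a 0.3% Triton X‑100 lysate. Samples were run in duplicate, with five repeats.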

washed human platelets = assay: SIPA in washed human platelets; assay type: cell-based; settings: 30 min incubation, n = 6
Summary of the method: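 Human washed platelets (3 × 10^8/ml in Tyrode's pH 7.4, 2 mM CaCl2) were preincubated with test compound for 30 min, and 10 μg·ml−1 vWF was added. They were then sheared in a cone-plate viscometer at 10,800 s−1 for 10 min at 37°C and fixed with 0.5% glutaraldehyde. Aggregation was scored from single-cell counts by light microscopy and […]. n = 6, mean ± SEM.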

washed platelets [9] = assay: Intracellular calcium level under high shear stress; assay type: cell-based, human; settings: washed platelets, 10,800 s^−1, concentration-dependent
human platelets (PRP) [10] = assay: Shear stress-induced platelet aggregation; assay type: cell-based
[11] = Pharmacokinetic experiments in rats; assay type: in vivo; settings: Sprague-Dawley, rat, plasma; for Tmax: SD rats, p.o. 25 mg·kg^−1
platelets [12] = assay: 5-HT release under high shear stress; assay type: cell-based, human
Summary of the method: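 Platelets were treated with a range of test compound concentrations for 30 min and exposed to high shear stress. Supernatants were collected by centrifugation at 12,000 g for 5 min at 4°C, and 5‑HT was measured by ELISA. Samples were run in duplicate, n = 5 per group. Values are expressed relative to matched vehicle and normalised to unsheared samples.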

washed platelets [13] = assay: Fibrinogen binding under high shear stress; assay type: cell-based, human
Summary of the method: as §1

GP IIb/IIIa = GP IIb/IIIa activation under high shear stress; assay type: cell-based, human
Summary of the method: as §1

SMILES: CCc1occc(=O)c1OC(=O)c1ccc(O)c(OC)c1 [SP‐8008, benzoic acid, 4‐hydroxy‐3‐methoxy‐, 2‐ethyl‐4‐oxo‐4H‐pyran‐3‐yl ester]
- Ex vivo effect on SIPA after oral administration (rat platelets (PRP) [1]): dose‐dependent inhibitory effects
- Adhesion of platelets to vWF-coated surfaces (human purified vWF): significantly inhibited
- Binding of vWF to platelets under high shear with GP IIb/IIIa blocked (vWF–GP Ib interaction; GP IIb/IIIa blocked by Arg-Gly-Asp 2 mM): maintained
- Binding of vWF to platelets under high shear (vWF–GP Ib interaction; GP IIb/IIIa free, concentration-dependent): markedly blocked
- Effect on shear stress-induced P-selectin expression (α-granule secretion) (washed platelets [2]): significant reduction
- Effect on SIPA in rat platelets in vitro (rat platelets (PRP) [3]): significantly inhibited
- Tail bleeding time, single dose (SD rats; single oral dose up to 100 mg·kg^−1): did not prolong bleeding time
- Potency against arterial thrombosis after intravenous administration ([4]; intravenous administration, data not shown): strong inhibitory potency
- Inhibition of arterial thrombosis compared with clopidogrel (8 mg·kg^−1) ([4]; rats, 25 mg·kg^−1 p.o., single treatment): close to that provided by clopidogrel
- Time to occlusion, single treatment ([4]; rats, 10 or 25 mg·kg^−1 p.o., FeCl3): significantly prolong
- Antithrombotic effects, multiple treatments ([4]; rats, oral twice daily for 5 days (2 weeks elsewhere in the source)): further confirmed
- IC50 (human platelets (PRP) [5]; read-out: IC50 (μM), platelet activator ADP): > 250 µM
- IC50 (human platelets (PRP) [5]; read-out: IC50 (μM), platelet activator collagen): > 250 µM
- IC50 (human platelets (PRP) [5]; read-out: IC50 (μM), platelet activator thrombin): > 250 µM
- Ristocetin-induced platelet aggregation (human platelets (PRP) [5]; human PRP, ristocetin): attenuated
- Size and number of platelet aggregates in collagen-coated flow chamber [6]: significantly reduced
- Blood clotting time (prothrombin time and activated partial thromboplastin time) [7]: did not prolong blood clotting time
- LDH leakage from platelets (platelets [8]): did not increase LDH leakage
- Effect on SIPA in washed human platelets (washed human platelets): suppressed
- Effect on shear stress-induced intracellular calcium elevation (washed platelets [9]): decreased the elevation of intracellular calcium
- inhibition at 25 µM (human platelets (PRP) [10]; Homo sapiens, Platelet, read-out: In vitro SIPA inhibition (%)): 84 ± 16%
- Effect on SIPA in human PRP (human platelets (PRP) [10]; concentration-dependent, 30 min incubation, n = 8): significantly inhibited
- Selectivity for SIPA over thrombin, collagen, ADP (human platelets (PRP) [10]; ratio of IC50 values): over 150 fold
- AUC(0-inf) ([11]; iv, 10 mg/kg): 3250 ng·h/mL
- Vd ([11]; iv, 10 mg/kg): 5.3 ± 1.1 L/kg
- clearance ([11]; iv, 10 mg/kg): 51.7 mL/min/kg
- half-life ([11]; iv, 10 mg/kg): 2.4 ± 0.5 h
- bioavailability ([11]; oral, 25 mg·kg^−1): 55.3 ± 16.7%
- AUC(0-inf) ([11]; po, 25 mg/kg): 4490 ng·h/mL
- Cmax ([11]; po, 25 mg/kg): 2370 ng/mL
- half-life ([11]; po, 25 mg/kg): 3.6 ± 1.4 h
- Tmax ([11]; po, 25 mg/kg, tmax (hr)): 7.2 ± 6 min
- Tmax ([11]; po, 25 mg/kg, tmax): ~7 min
- concentration at 3 min ([11]; po, 25 mg·kg^−1): 2290 ng/mL
- concentration at 15 min ([11]; po, 25 mg·kg^−1): 1750 ng/mL and 6 µM
- concentration at 30 min ([11]; po, 25 mg·kg^−1): 1060 ng/mL and 3.7 µM
- concentration at 1 hr ([11]; po, 25 mg·kg^−1): 2.2 µM and 586 ng/mL
- concentration at 4 hr ([11]; po, 25 mg·kg^−1): 1.3 µM and 366 ng/mL
- concentration at 8 hr ([11]; po, 25 mg·kg^−1): 700 nM and 198 ng/mL
- Effect on shear stress-induced 5-HT release (dense granule secretion) (platelets [12]): significant reduction
- Effect on shear stress-induced fibrinogen binding (washed platelets [13]): significantly blocked
- Effect on shear stress-induced GP IIb/IIIa activation (GP IIb/IIIa): significantly blocked

SMILES: COC(=O)[C@H](c1ccccc1Cl)N1CCc2sccc2C1 [clopidogrel, reference compound]
- Tail bleeding time (bleeding risk) (SD rats; 8 mg·kg^−1): clearly increased
